Holding throughout (type): functional, cell-based
The subject of test [1] is MCF7. In words: Tested for inhibitory activity against human tumor cell line MCF7, a strain sensitive to doxorubicin of breast carcinoma using sulforhodamine B assay. Background: Sulforhodamine B stains cellular protein and so reports cell mass.
For test [2], the system named is L1210. In words: Tested for inhibitory activity against murine cell line […], a strain sensitive to doxorubicin using MTT assay. The conditions noted are these: Mus musculus. An outline of the steps:
(§1)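 Murine L1210 leukaemia cells were tested as a drug-sensitive strain and as a multiple drug-resistant strain that is P-glycoprotein positive. Growth inhibition in both strains was read by MTT assay.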
In general terms: Formazan colour is commonly taken as a measure of viable cells.

Test [3] relates to OVCAR-3. The test can be described thus: Tested for inhibitory activity against human tumor cell line OVCAR-3, a resistant ovarian carcinoma using sulforhodamine B assay.
Test [4] deals with WiDr. In words: Tested for inhibitory activity against a multi drug resistant (MDR) strain of human colon carcinoma WiDr using sulforhodamine B assay (it is MRP positive but non-P-glycoprotein).
In test [5] the test system is WiDr. The test can be described thus: Tested for inhibitory activity against a sensitive strain of human colon carcinoma WiDr using sulforhodamine B assay (it is MRP positive but non-P-glycoprotein).
Test [6] is described as follows: Tested for inhibitory activity against human tumor cell line A549 (a non small, drug resistant cell line that does not produce P-glycoprotein) of lung carcinoma using sulforhodamine B assay.
Test [7] deals with MCF7. In words: Tested for inhibitory activity against human tumor cell line D40, a strain resistant to doxorubicin of breast carcinoma using sulforhodamine B assay.
For test [8], the system named is MCF7. The test can be described thus: Tested for inhibitory activity against human tumor cell line MCF7, a strain resistant to mitoxantrone of breast carcinoma using sulforhodamine B assay.
In test [9] the test system is L1210. The test can be described thus: Tested for inhibitory activity against murine cell line […], a strain resistant to doxorubicin using MTT assay. Particulars: Mus musculus. An outline of the steps:
as §1

Test [10] deals with UACC-375. In words: Tested for inhibitory activity against human tumor cell line UA375 of melanoma using sulforhodamine B assay.

By IC50 is commonly meant the concentration that gives 50% inhibition. With `CN(C)CCN1C(=O)c2cccc3c2c(cc2c(N)cccc23)C1=O`, the IC50 in test [1] was found to be 550 nM; in test [2], 54 nM; in test [3], 541 nM; in test [4], 525 nM; in [5], 280 nM; in test [6] it was 280 nM. Also, the IC50 in [7] was determined as 590 nM; in test [8], 550 nM; in test [9], 54 nM; in [10] it was 1080 nM.
As for `CN(C)CCN1C(=O)c2cccc3c2c(cc2ccccc23)C1=O`, the IC50 stood at 220 nM in [1]; 197 nM in test [2]; 564 nM in test [3]; 420 nM in test [4]; 240 nM in test [5]; 220 nM in test [6]. In addition, the IC50 in test [7] stood at 500 nM; in test [8], 280 nM; in [9] it was 165 nM; in [10] it was 564 nM.
As to `CN(C)CCN1C(=O)c2cc(NC(=O)C(C)(C)C)cc3cc4c(c(c23)C1=O)CCCC4`, the IC50 in [1] was 1700 nM; in test [2] it was 984 nM; in test [3], 4270 nM; in test [4], 1500 nM; in [5], 1200 nM; in [6], 850 nM. Further, the IC50 in [7] turned out to be 1300 nM; in test [8] it was 1000 nM; in [9] it was 1530 nM; in test [10] it was 4270 nM.
With `CN(C)CCN1C(=O)c2cccc3c2c(cc2cccc(O)c23)C1=O`, the IC50 was 625 nM in test [1]; 540 nM in [2]; 675 nM in test [3]; 2300 nM in [4]; 260 nM in [5]; 160 nM in test [6]. Besides, the IC50 in [7] was 675 nM; in test [8], 390 nM; in [9] it was 540 nM; in test [10] it was 405 nM.
For `CN(C)CCN1C(=O)c2cccc3c2c(cc2c(O)cccc23)C1=O`, the IC50 amounted to 625 nM in [1]; 810 nM in test [2]; 810 nM in test [3]; 500 nM in [4]; 320 nM in test [5]; 420 nM in test [6]. Moreover, the IC50 in test [7] stood at 560 nM; in test [8], 340 nM; in test [9], 1350 nM; in [10] it was 540 nM.
On to `CN(C)CCN1C(=O)c2cc3cccnc3c3ccc(N)c(c23)C1=O`, for which the IC50 in test [1] was 270 nM; in test [2], 233 nM; in [3] it was 466 nM; in test [4] it was 210 nM; in [5], 160 nM; in test [6] it was 170 nM. The IC50 in test [7] came out at 310 nM; in test [8], 310 nM; in [9] it was 186 nM; in test [10] it was 117 nM.
Consider `CN(C)CCN1C(=O)c2cccc3c2c(cc2cccc(Cl)c23)C1=O`, for which the IC50 was found to be 160 nM in test [1]; 256 nM in test [2]; 385 nM in test [3]; 380 nM in [4]; 220 nM in test [5]; 45 nM in [6]. Besides, the IC50 in test [7] stood at 286 nM; in test [8] it was 150 nM; in test [9], 231 nM; in test [10], 179 nM.
For `CC(=O)Nc1ccc2cc3c(c4c2c1C(=O)N(CCN(C)C)C4=O)CCCC3`, the 50% inhibitory concentration (IC50) stood at 40 nM in [1]; 60 nM in [2]; 48 nM in [3]; 240 nM in [4]; 31 nM in test [5]; 32 nM in test [6]. In addition, the IC50 in test [7] turned out to be 130 nM; in test [8] it was 40 nM; in test [9] it was 36 nM; in [10], 132 nM.
As to `CN(C)CCN1C(=O)c2cccc3c2c(cc2cccc(N)c23)C1=O`, the IC50 came to 130 nM in [1]; 54 nM in [2]; 68 nM in test [3]; 460 nM in test [4]; 240 nM in test [5]; 37 nM in test [6]. Further, the IC50 in [7] is 290 nM; in test [8] it was 150 nM; in test [9] it was 50 nM; in test [10], 244 nM.
As to `CN(C)CCN1C(=O)c2cccc3c2c(cc2c([N+](=O)[O-])cccc23)C1=O`, the IC50 in test [1] stood at 150 nM; in [2], 50 nM; in test [3], 50 nM; in test [4], 175 nM; in [5] it was 135 nM; in test [6], 154 nM. In addition, the IC50 in test [7] was 170 nM; in test [8], 180 nM; in test [9] it was 50 nM; in test [10], 175 nM.
On to `CN(C)CCN1C(=O)c2cccc3c2c(cc2c(Cl)cccc23)C1=O`, for which the IC50 in [1] was found to be 60 nM; in [2], 769 nM; in test [3] it was 513 nM; in test [4] it was 110 nM; in [5] it was 20 nM; in [6] it was 22 nM. In addition, the half-inhibitory concentration (IC50) stood at 80 nM in test [7], 19 nM in test [8], 513 nM in test [9] and 513 nM in test [10].
Turning to `CN(C)CCN1C(=O)c2cc(N)cc3cc4c(c(c23)C1=O)CCCC4`, the IC50 stood at 240 nM in test [1]; 73 nM in test [2]; 488 nM in test [3]; 1600 nM in test [4]; 230 nM in test [5]; 170 nM in [6]. For the same compound, the IC50 in test [7] was found to be 900 nM; in [8], 320 nM; in test [9], 26 nM; in [10], 610 nM.
As to `CN(C)CCN1C(=O)c2c(N)ccc3cc4c(c(c23)C1=O)CCCC4`, the IC50 in [1] came out at 120 nM; in [2], 11 nM; in test [3], 80 nM; in test [4] it was 450 nM; in test [5] it was 79 nM; in test [6] it was 13 nM. For the same compound, the IC50 in [7] was 110 nM; in test [8], 130 nM; in test [9], 2 nM; in test [10], 187 nM.
With `CC(=O)Nc1ccc2c3c(cc4cccnc42)C(=O)N(CCN(C)C)C(=O)c13`, the IC50 in test [1] came to 270 nM; in test [2], 424 nM; in [3] it was 424 nM; in test [4] it was 195 nM; in test [5], 130 nM; in test [6], 150 nM. For the same compound, the IC50 in [7] came to 290 nM; in [8], 270 nM; in test [9], 127 nM; in test [10], 212 nM.
Regarding `CN(C)CCN1C(=O)c2cccc3cc(N)cc(c23)C1=O` [AMONAFIDE], the IC50 in test [6] amounted to 1100 nM. This counts as single-digit micromolar.
Regarding `CN(C)CCN1C(=O)c2cccc3cc4ccccc4c(c23)C1=O` [AZONAFIDE], inhibition in [6] was half-maximal at 10 nM (IC50).
`COc1cccc2c1C(=O)c1c(O)c3c(c(O)c1C2=O)C[C@@](O)(C(=O)CO)C[C@@H]3O[C@H]1C[C@H](N)[C@H](O)[C@H](C)O1` [DOXORUBICIN] registered an IC50 in [6] of 22 nM.
In the case of `O=C1c2c(O)ccc(O)c2C(=O)c2c(NCCNCCO)ccc(NCCNCCO)c21` [MITOXANTRONE], the IC50 in test [1] came out at 9 nM; in test [2] it was 10 nM; in [3] it was 6 nM; in test [5], 8 nM; in test [6], 3 nM.

(Values after ChEMBL document CHEMBL1133612, “Analogues of amonafide and azonafide with novel ring systems” (J Med Chem, 2000).)
